CYP2C19 inhib = inhibitors of human CYP2C19. CYP2C19 Supersomes, luciferin-H EGE luminescence, 30 min. inhibition, % at 5 µM. actives 21% (n = 96,000);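 active = CYP2C19 inhibition above a set limit at 5 µM in the primary screen, cut at about 50% in these data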
Target sequence (P33261 whole entry, looked up): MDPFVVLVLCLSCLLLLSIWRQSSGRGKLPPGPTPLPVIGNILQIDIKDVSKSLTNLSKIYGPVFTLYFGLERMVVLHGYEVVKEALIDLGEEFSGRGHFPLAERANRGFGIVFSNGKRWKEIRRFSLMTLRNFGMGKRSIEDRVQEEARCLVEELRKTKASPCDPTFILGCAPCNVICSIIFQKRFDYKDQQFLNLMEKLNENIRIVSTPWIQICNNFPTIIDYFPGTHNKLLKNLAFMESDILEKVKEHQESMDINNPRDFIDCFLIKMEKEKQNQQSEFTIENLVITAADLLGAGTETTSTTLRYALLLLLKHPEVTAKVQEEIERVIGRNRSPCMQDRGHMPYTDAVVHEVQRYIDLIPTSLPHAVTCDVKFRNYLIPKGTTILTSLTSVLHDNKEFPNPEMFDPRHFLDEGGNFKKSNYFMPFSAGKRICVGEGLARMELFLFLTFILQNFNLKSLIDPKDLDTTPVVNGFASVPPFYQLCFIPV
CYP2C9 inhib = blocks human cytochrome P450 2C9. P11712. inhibition, % at 5 µM. CYP2C9 Supersomes, luciferin-H conversion, luminescence. actives 20% (n = 96,000);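 active = blocking of liver enzyme CYP2C9 beyond about 50% at 5 µM, limit read from the data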
CYP2C19 activ = activators of human cytochrome P450 2C19; recombinant CYP2C19, luciferin-H EGE luminescence; stronger effect = higher value; 0 = fully inhibited enzyme, 1 = untreated enzyme; activation factor at 5 µM; 96,000 tested, under 10 active;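 active = activation factor of at least 2 at 5 µM in the primary screen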
Rev-RRE block = inhibitors of HIV-1 Rev-RRE RNA interaction. P05866. Rev peptide-RRE RNA binding, FRET. inhibition, % at 8 µM. actives 0.79% (n = 97,000). AID 704;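 active = inhibition above the screen-wide mean plus 3 SD, cut at about 35% in these data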
Target sequence (P05866 whole entry, looked up): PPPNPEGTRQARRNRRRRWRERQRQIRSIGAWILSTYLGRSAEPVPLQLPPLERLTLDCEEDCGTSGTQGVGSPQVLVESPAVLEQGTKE
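Test system: Cy5-tagged RRE RNA duplex with fluorescein-tagged Rev peptide; Probe or stimulus: labelled Rev peptide; Schedule: 5 min preincubation and 15 min binding, 25 °C; Signal: FRET fluorescence readout; Evaluation: % inhibition from 671/540 nm acceptor-to-donor ratio, scaled between controls; Control set: DMSO and neomycin B.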
CYP2C9 activ = CYP2C9 (human) activation; P11712; AID 1024; actives 1.4% (n = 96,000); recombinant CYP2C9, luciferin-H conversion, luminescence; stronger effect = higher value; factor 1 = untreated enzyme, 0 = blocked; activation factor at 5 µM;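 active = activation factor of 2 or more for CYP2C9 at a 5 µM dose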
Cav32 inh = human Cav3.2 channel inhibition, primary screen; Cav3.2-expressing cells, Fluo-4 calcium fluorescence FDSS; stronger effect = lower value; B-score at 10 µM; actives 4% (n = 100,000); AID 449739;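 active = single-dose well whose peak fluorescence ratio is a statistical outlier from its plate by either plate-standardised score or position-corrected B-score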
Numbers stand for hits; . = inactive; / = not tested or not shown. Compounds with a hit are over-represented: about 27% of the library has one in this group of screens.

SMILES | CYP2C19 inhib | CYP2C9 inhib | CYP2C19 activ | Rev-RRE block | CYP2C9 activ | Cav32 inh
CC12CCC(C(=O)N3CCc4ccccc43)(CC1=O)C2(C)C (stereo unspecified) | . | 58 | . | . | . | /
COc1ccc(-c2cc(-c3ccc(Br)cc3)nc3ncnn23)cc1OC | . | 55 | . | . | . | .
Clc1cccc(OCCn2cncn2)c1Cl | 84 | . | . | . | . | .
CCN(CC)CCN(C)Cc1ccc(Br)cc1 | . | . | . | . | . | .
O=C1C(Nc2ccccc2)=C(N2CCCCC2)C(=O)c2ccccc21 | 68 | . | . | . | . | .
Cc1noc(C)c1C(=O)OCC(=O)NCCc1ccc(Cl)cc1 | . | . | . | . | . | .
CCOC(=O)Cn1cc(C(=O)c2ccco2)c2ccccc21 | 81.4 | 84.5 | . | . | . | .
CCOC(=O)c1cccc(NC(=O)C2CCCN(S(=O)(=O)c3c(C)nn(C)c3C)C2)c1 (stereo unspecified) | 83.3 | 92.9 | . | . | . | .
O=C(NCC1CCC(C(=O)O)CC1)c1cccnc1 (stereo unspecified) | . | . | . | . | . | .
O=C(CCCCCN1C(=O)c2ccccc2C1=O)NC1CCCC1 | 78 | 89 | . | . | . | .
O=S(=O)(c1ccc(N2CCN(c3ccc(F)cc3)CC2)cc1)N1CCCC1 | . | . | . | . | . | .
CCc1ccc2[nH]c(=O)c(CN(Cc3ccc4c(c3)OCO4)C(=O)c3ccco3)cc2c1 | . | . | . | . | . | -3.29
Cc1ccc(S(=O)(=O)Nc2nonc2C)cc1 | . | . | . | . | . | /
CCCC(=Nc1ccccc1)C1=C(O)C(C(=O)OC)C(C)(C)CC1=O (stereo unspecified) | 69 | . | . | . | . | .
Fc1ccc(Nc2ncnc3sc4c(c23)CCC4)cc1 | 88 | 61 | . | . | . | .
Cc1ccc(-c2nnc3sc(-c4ccncc4)nn23)cc1 | . | . | . | . | . | .
Cc1nn(C)c(C)c1S(=O)(=O)N1CCCC(C(=O)N2CCN(c3ccc(Cl)cc3)CC2)C1 (stereo unspecified) | 83.9 | 90.8 | . | . | . | .
CCC(CC)c1nnc(NC(=O)c2cccc(S(=O)(=O)N3CCc4ccccc43)c2)s1 | . | 76 | . | . | . | .
CN(C)C(/C=C/Nc1ccc(F)cc1)=C(C#N)C#N | 59 | . | . | . | . | .
Cc1sc(/N=C/c2ccccc2O)c(C#N)c1C | . | . | . | . | . | /
COc1cccc(C2NC(=O)c3sc(=S)n(-c4ccccc4)c3N2)c1 (stereo unspecified) | 57 | 88 | . | . | . | .
OC12CCCCC1C(c1ccc3c(c1)OCO3)N(Cc1cccc(F)c1)CC2 (stereo unspecified) | 79 | 79 | . | . | . | .
Cc1onc(-c2ccccc2Cl)c1C(=O)Oc1cc(N)n(S(=O)(=O)c2ccc(F)cc2)n1 | . | . | . | . | . | .
COC(=O)c1cn(CC(=O)NCc2ccco2)c2ccccc12 | 92 | . | . | . | . | .
CC(C)c1ccc(S(=O)(=O)N2CCN(C(=O)c3cccc(F)c3)CC2)cc1 | 67 | 67 | . | . | . | .
SMILES | CYP2C19 inhib | CYP2C9 inhib | CYP2C19 activ | Rev-RRE block | CYP2C9 activ | Cav32 inh
COc1cccc(C2C3(C#N)C(N)=NC(OC)(OC)C23C#N)c1 (stereo unspecified) | . | . | . | . | . | .
COCCn1c(SCC(=O)NC(=O)NCc2ccccc2)nc2ccccc21 | . | . | . | . | . | .
Cc1cccc(-n2c(C)nc3c(cnn3-c3ccc(F)cc3)c2=O)c1 | . | . | . | . | . | .
O=C(CCCN1C(=O)c2ccccc2C1=O)Oc1ccc(F)cc1 | 65.0 | . | . | . | . | .
O=C(COc1ccccc1F)c1ccc(O)cc1O | 91.7 | . | . | . | . | .
CCN(CC)c1cc(C)c2cc(NC(=O)CNC(C)=O)ccc2n1 | . | . | . | . | . | .
CN(C)S(=O)(=O)N(CC(=O)N(Cc1ccccc1)Cc1ccccc1)c1ccccc1 | 81 | 85 | . | . | . | .
COc1ccc(-c2cnc(N)nc2-c2ccc(OC)cc2O)cc1 | . | . | . | . | . | .
COc1ccc(-c2nc(N)ncc2Oc2ccccc2Br)c(O)c1 | . | . | . | . | . | /
CCn1c2ccccc2c2cc(/C=N/NC(=O)c3ccccc3)ccc21 | 73 | . | . | . | . | .
CCOC(=O)c1c(C)cccc1OCC(N)=O | / | / | / | . | / | .
COc1ccccc1CN(Cc1nc2ccccc2c(=O)[nH]1)C(=O)Nc1ccccc1C | 89 | 73 | . | . | . | -5.9
CCc1ccc(N2CC(C(=O)Nc3nccs3)CC2=O)cc1 (stereo unspecified) | . | . | . | . | . | /
CN(CCOc1ccccc1)c1ccc(S(=O)(=O)N2CCCCC2)cn1 | . | . | . | . | . | -7.6
COc1cc(S(=O)(=O)N(C)C)ccc1F | / | / | / | . | / | .
Cc1oc(-c2ccccc2)cc1C(=O)Nc1cccc(C(=O)O)c1 | . | . | . | . | . | .
O=C(COc1ccccc1Cl)N1CCCC1 | . | . | . | . | . | .
O=C(NCc1nc2ccccc2[nH]1)C1=C[C@H](c2coc3ccccc3c2=O)C[C@H](OCc2ccc(CO)cc2)O1 | / | / | / | / | / | .
CC(C)CCSc1nc2c(c(=O)[nH]c(=O)n2C)n1CCCc1ccccc1 | . | . | . | . | . | .
O=C(CSc1nc2ccccc2c(=O)n1CCC(=O)N1CCCCC1)NCc1ccccc1 | / | / | / | . | / | .
CCOC(=O)N1CCN(CC(O)COC2CC(C)CCC2C(C)C)CC1 (stereo unspecified) | 57 | . | . | . | . | .
CS(=O)(=O)Nc1ccccc1C(=O)Nc1ccccc1Cl | / | / | / | . | / | .
O=C(C1CCN(S(=O)(=O)c2ccc3ccccc3c2)CC1)N1CCN(c2ncccn2)CC1 | 71 | . | . | . | . | .
O=C(c1ccco1)N1CCN(S(=O)(=O)c2ccc3c(c2)OCCO3)CC1 | 96 | . | . | . | . | .
CCCCN1C(=O)/C(=C2\SC(N3CCCCC3)=NC2=O)c2ccccc21 | 53 | 90 | . | . | . | .
Cc1noc(NS(=O)(=O)c2ccc(NC(=O)CCCOc3ccc(Cl)cc3Cl)cc2)c1C | / | / | / | . | / | .
CCc1c(O)nc(SC2CC(=O)N(c3ccccc3)C2=O)[nH]c1=O (stereo unspecified) | . | 67 | . | . | . | .
CS(=O)(=O)N(Cc1ccc(F)cc1)Cc1nc2ccccc2c(=O)[nH]1 | . | . | . | . | . | .
O=C(CSc1ncn(-c2ccccc2)n1)Nc1ccc2c(c1)OCCO2 | . | . | . | / | . | .

Screening results from PubChem.
